The subject of test [1] is LLC-MK2. Kind of test: Virus rating against yellow fever virus (MK2 cell line); Evaluated by plaque reduction assay. The test is classed as functional, cell-based. The conditions noted are these: Cercopithecidae. For orientation: In a plaque reduction assay, fewer plaques than in the control indicate reduced infectivity or spread.
Test [2] relates to L929. Kind of test: Virus rating against vaccinia virus (L-929 cell line). The test is classed as functional, Mus musculus. In a few lines: (§1)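 The virus rating is computed from CPE-inhibition data by the Huffman and Sidwell method. VR > 1 means definite to moderate activity; VR < 0.5 means no significant activity.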
In test [3] the test system is LLC-MK2. Kind of test: Inhibitory concentration (reduction in cytopathic effect) against yellow fever virus (MK2 cell line). The test is classed as functional, cell-based, Cercopithecidae. As to conditions: Macaca mulatta. In a few lines:
(§2)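 Antiviral activity was scored as inhibition of virus cytopathic effect (CPE) in the named host cells. IC50 is the drug concentration giving a 50% reduction in virus CPE.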
A general note: Cytopathic effects are the visible damage that an infection or toxin causes in cultured cells.

The test system of test [4] is L929. Kind of test: Virus rating against vesicular stomatitis virus (L-929 cell line). The test is classed as functional, Mus musculus. In a few lines: as §1
Test [5] deals with LLC-MK2. The test is described as follows: Minimum toxic concentration against yellow fever virus (MK2 cell line). The test is classed as functional, Cercopithecidae. The method in brief: (§3)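 Host-cell toxicity was measured alongside the antiviral test. MTC is the lowest concentration of test compound giving a 50% reduction in percent survival of viable host cells.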
Test [6] deals with L929. The test is described as follows: Inhibitory concentration (reduction in cytopathic effect) against vesicular stomatitis virus (L-929 cell line). The test is classed as functional, cell-based. The conditions noted are these: Mus musculus. In a few lines: as §2
Test [7] deals with L929. Kind of test: Minimum toxic concentration against vaccinia virus (L-929 cell line). The test is classed as functional, Mus musculus. The method in brief: as §3
For test [8], the system named is L929. The test is described as follows: Minimum toxic concentration against vesicular stomatitis virus (L-929 cell line). The test is classed as functional, Mus musculus. In a few lines:
as §3

The test system of test [9] is L929. Kind of test: Inhibitory concentration (reduction in cytopathic effect) against vaccinia virus (L-929 cell line). The test is classed as functional, cell-based. The conditions noted are these: Mus musculus. The method in brief:
as §2

Test [10] concerns Vero. Kind of test: Virus rating against vaccinia virus (vero cell line). The test is classed as functional, Chlorocebus sabaeus. In a few lines: as §1
Test [11] concerns Vero. Kind of test: Inhibitory concentration (reduction in cytopathic effect) against vaccinia virus (vero cell line). The test is classed as functional, cell-based. As to conditions: Chlorocebus sabaeus. The method in brief:
as §2

Test [12] has as its system Vero. The test is described as follows: Minimum toxic concentration against vaccinia virus (vero cell line). The test is classed as functional, Chlorocebus sabaeus. The method in brief:
as §3

Test [13] deals with Vero. The test is described as follows: Virus rating against vaccinia virus ( vero cell line). The test is classed as functional, Chlorocebus sabaeus. The method in brief:
as §1

In the next test the test system is Vaccinia virus. The test is described as follows: Minimum inhibitory concentration against vaccinia virus. The test is classed as functional. As to conditions: Orthopoxvirus vaccinia.
For test [14], the system named is Vesicular stomatitis virus. Kind of test: Minimum inhibitory concentration against vesicular stomatitis virus. The test is classed as functional.

Molecules are shown by their SMILES. In brackets after ≈: the same amount, converted by molar mass.

Broadly, the IC50 is the concentration needed to halve the response being measured.

Take `OC[C@H]1C[C@@H](n2cnc3cnccc32)C(O)[C@H]1O` (stereo partly drawn): the VR entry in the test on LLC-MK2 [1] was “Evaluated by plaque reduction assay”; in the test with L929 [2], 1; with L929 [4], 0.7. Besides, the IC50 came to 70 µg/mL (≈ 281 µM) in the test with LLC-MK2 [3], 49 µg/mL (≈ 197 µM) in the test with L929 [6] and 7 µg/mL (≈ 28.1 µM) with L929 [9]. The MTC50 in the test on LLC-MK2 [5] was 100 µg/mL; with L929 [7], 249 µg/mL; with L929 [8] it was 79 µg/mL.
Regarding `Nc1nccc2c1ncn2[C@@H]1C[C@H](CBr)[C@H](O)C1O` (stereo partly drawn), the VR is recorded as 0.6 in the test with Vero [10] and 0.3 with L929 [4]. Also, the IC50 worked out at 147 µg/mL (≈ 449 µM) with L929 [6] and 87 µg/mL (≈ 266 µM) with Vero [11]. Moreover, the MTC50 with L929 [8] and in the test on Vero [12] was 320 µg/mL each time.
For `C[C@H]1C[C@@H](n2cnc3c(N)nccc32)C(O)[C@H]1O` (stereo partly drawn), the VR result in the test on LLC-MK2 [1] is listed as “Evaluated by plaque reduction assay”; in the test on Vero [10], 1.4; in the test with L929 [4], 1. Moreover, the figures for the IC50 with LLC-MK2 [3], in the test on L929 [6] and in the test on Vero [11] were 23 µg/mL (≈ 92.6 µM), 100 µg/mL (≈ 403 µM) and 3.1 µg/mL (≈ 12.5 µM), respectively. The MTC50 in the test with LLC-MK2 [5] was determined as 104 µg/mL; with L929 [8], 100 µg/mL; in the test on Vero [12], 100 µg/mL.
On to `Nc1nccc2c1ncn2[C@@H]1C[C@H](CCl)[C@H](O)C1O` (stereo partly drawn), for which the figures for the VR with L929 [2] and with L929 [4] were 0.6 and 0.4, respectively. Besides, the IC50 in the test with L929 [6] is 88 µg/mL (≈ 311 µM); in the test with L929 [9], 32 µg/mL (≈ 113 µM). For the same compound, the MTC50 with L929 [7] turned out to be 90 µg/mL; with L929 [8], 283 µg/mL.
`NC[C@H]1C[C@@H](n2cnc3c(N)nccc32)C(O)[C@H]1O` (stereo partly drawn): the VR with Vero [10] is given as 1. The compound further gave an IC50 in the test on Vero [11] of 18 µg/mL (≈ 68.4 µM). The same compound displayed an MTC50 with Vero [12] of 320 µg/mL.
As to `NC(=O)[C@H]1C[C@@H](n2cnc3c(N)nccc32)C(O)[C@H]1O` (stereo partly drawn), in the test on Vero [11], inhibition was half-maximal at 32 µg/mL (≈ 115 µM) (IC50). The same compound displayed a VR in the test with Vero [13] of 0.7. This compound showed an MTC50 with Vero [12] of 320 µg/mL.
As for `Nc1nccc2c1ncn2[C@@H]1C[C@H](CO)[C@H](O)C1O` (stereo partly drawn), the MIC (against Vaccinia virus; in test [14]) was 20 µg/mL (≈ 75.7 µM) in each case.

Values taken from ChEMBL document CHEMBL1126742, “Syntheses of 5'-substituted analogues of carbocyclic 3-deazaadenosine as potential antivirals” (J Med Chem, 1993).
